Measurements reported in ChEMBL document CHEMBL4020727, “Synthesis and biological evaluation of largazole zinc-binding group analogs” (Bioorg Med Chem, 2017).
The source made the active and inactive calls. No cut-off for these calls is given here.

Assays:
HCT-116 [1] = test: Cytotoxicity against human HCT116 cells assessed as change in cell viability at 10 uM after 48 hrs by MTT assay; assay type: functional, cell-based
In short: (§1)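 Cells grown in DMEM with 10% FBS, 37 °C, 5% CO2; 1 × 10^4 cells per well plated and left 24 h, then exposed to a range of compound concentrations or vehicle (1% EtOH) for 48 h. Viability read by MTT.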

MDA-MB-231 [2] = test: Cytotoxicity against human MDA-MB-231 cells assessed as change in cell viability at 10 uM after 48 hrs by MTT assay; assay type: functional, cell-based; in short: as §1
Histone deacetylase 1 = Histone deacetylase 1 (Homo sapiens, UniProt Q13547); test: Inhibition of recombinant full length C-terminal His/FLAG-tagged human HDAC1 expressed in baculovirus infected Sf9 insect cells using BPS HDAC substrate 3 at 10 uM after 30 mins by fluorescence assay relative to control
In short: (§2)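 Run by a contract lab. Compound incubated with HDAC enzyme, substrate, bovine serum albumin and HDAC buffer in duplicate for 30 min at 37 °C. Quenched with HDAC developer, 15 min at room temperature, fluorescence read at ex 360/em 460 nm. Activity taken as (F−Fb)/(Ft−Fb) against blank and solvent control wells; IC50 from curve fitting.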

Histone deacetylase 2 = Histone deacetylase 2 (Homo sapiens, UniProt Q92769); test: Inhibition of full length C-terminal FLAG-tagged human HDAC2 expressed in baculovirus infected Sf9 insect cells using BPS HDAC substrate 3 at 10 uM after 30 mins by fluorescence assay relative to control; in short: as §2
[3] = target: Histone deacetylase 3/Nuclear receptor corepressor 2 (HDAC3/NCoR2) (Homo sapiens) (UniProt O15379+Q9Y618); test: Inhibition of full length human C-terminal His-tagged HDAC3/N-terminal GST-tagged NCOR2 (395 to 489 residues) expressed in baculovirus infected Sf9 insect cells using BPS HDAC substrate 3 at 10 uM after 30 mins by fluorescence assay relative to control; in short: as §2
[4] = target: Histone deacetylase 5 (Homo sapiens) (UniProt Q9UQL6); test: Inhibition of full length N-terminal GST-tagged human HDAC5 expressed in baculovirus infected Sf9 insect cells using BPS HDAC class 2a substrate at 10 uM after 30 mins by fluorescence assay relative to control; in short: as §2
[5] = target: T1, Protein deacetylase HDAC6 (Homo sapiens) (UniProt Q9UBN7); test: Inhibition of full length N-terminal GST-tagged human HDAC6 expressed in baculovirus infected Sf9 insect cells using HDAC substrate 3 after at 10 uM 30 mins by fluorescence assay relative to control; in short: as §2
T1 sequence (whole entry): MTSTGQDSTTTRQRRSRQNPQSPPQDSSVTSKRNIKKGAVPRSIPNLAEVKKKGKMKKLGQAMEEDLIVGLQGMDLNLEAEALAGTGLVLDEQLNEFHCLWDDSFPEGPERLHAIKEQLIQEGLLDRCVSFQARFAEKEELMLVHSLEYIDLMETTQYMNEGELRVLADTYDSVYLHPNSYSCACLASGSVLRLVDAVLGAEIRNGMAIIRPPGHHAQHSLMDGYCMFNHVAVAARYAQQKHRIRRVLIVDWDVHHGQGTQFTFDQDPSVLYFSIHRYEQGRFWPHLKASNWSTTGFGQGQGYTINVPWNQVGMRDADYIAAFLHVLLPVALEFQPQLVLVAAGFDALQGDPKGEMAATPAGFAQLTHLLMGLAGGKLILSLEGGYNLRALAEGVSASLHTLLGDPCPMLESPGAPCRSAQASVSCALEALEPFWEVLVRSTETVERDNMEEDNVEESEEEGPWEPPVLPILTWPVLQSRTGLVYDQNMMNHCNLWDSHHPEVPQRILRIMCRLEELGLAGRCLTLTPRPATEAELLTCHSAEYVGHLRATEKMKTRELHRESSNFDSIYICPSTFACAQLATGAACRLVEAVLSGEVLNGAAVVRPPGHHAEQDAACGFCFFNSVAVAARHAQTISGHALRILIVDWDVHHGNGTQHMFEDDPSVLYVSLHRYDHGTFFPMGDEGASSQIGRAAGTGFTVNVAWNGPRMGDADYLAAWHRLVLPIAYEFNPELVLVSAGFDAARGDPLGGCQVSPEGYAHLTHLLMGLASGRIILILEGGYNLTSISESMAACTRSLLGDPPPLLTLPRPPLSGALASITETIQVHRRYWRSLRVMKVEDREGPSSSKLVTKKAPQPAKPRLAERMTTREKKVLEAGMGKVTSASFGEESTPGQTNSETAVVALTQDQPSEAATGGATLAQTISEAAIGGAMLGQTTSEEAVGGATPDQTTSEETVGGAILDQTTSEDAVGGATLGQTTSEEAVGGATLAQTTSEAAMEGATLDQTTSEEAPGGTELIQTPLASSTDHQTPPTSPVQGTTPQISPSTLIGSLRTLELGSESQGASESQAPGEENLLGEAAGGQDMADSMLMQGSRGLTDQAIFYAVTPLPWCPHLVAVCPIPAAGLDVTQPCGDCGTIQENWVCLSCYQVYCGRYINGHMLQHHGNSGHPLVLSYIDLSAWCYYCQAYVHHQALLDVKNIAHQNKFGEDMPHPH

[6] = target: T2, Histone deacetylase 8 (Homo sapiens) (UniProt Q9BY41); test: Inhibition of full length C-terminal His-tagged human HDAC8 expressed in baculovirus infected Sf9 insect cells using BPS HDAC class 2a substrate at 10 uM after 30 mins by fluorescence assay relative to control; in short: as §2
T2 sequence (whole entry): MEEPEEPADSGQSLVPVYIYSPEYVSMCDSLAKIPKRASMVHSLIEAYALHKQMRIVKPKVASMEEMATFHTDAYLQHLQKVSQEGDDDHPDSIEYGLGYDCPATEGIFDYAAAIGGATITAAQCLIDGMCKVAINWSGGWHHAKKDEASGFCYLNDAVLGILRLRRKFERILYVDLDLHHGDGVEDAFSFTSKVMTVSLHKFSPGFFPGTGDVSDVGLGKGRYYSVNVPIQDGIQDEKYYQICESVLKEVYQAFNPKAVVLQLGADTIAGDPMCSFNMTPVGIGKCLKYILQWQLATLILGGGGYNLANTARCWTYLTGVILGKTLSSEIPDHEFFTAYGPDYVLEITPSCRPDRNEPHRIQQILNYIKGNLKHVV

[7] = target: T3, Polyamine deacetylase HDAC10 (Homo sapiens) (UniProt Q969S8); test: Inhibition of N-terminal GST-tagged/C-terminal His-tagged human HDAC10 (1 to 481 residues) expressed in baculovirus infected Sf9 insect cells using BPS HDAC substrate 3 at 10 uM after 30 mins by fluorescence assay relative to control; in short: as §2
T3 sequence (whole entry): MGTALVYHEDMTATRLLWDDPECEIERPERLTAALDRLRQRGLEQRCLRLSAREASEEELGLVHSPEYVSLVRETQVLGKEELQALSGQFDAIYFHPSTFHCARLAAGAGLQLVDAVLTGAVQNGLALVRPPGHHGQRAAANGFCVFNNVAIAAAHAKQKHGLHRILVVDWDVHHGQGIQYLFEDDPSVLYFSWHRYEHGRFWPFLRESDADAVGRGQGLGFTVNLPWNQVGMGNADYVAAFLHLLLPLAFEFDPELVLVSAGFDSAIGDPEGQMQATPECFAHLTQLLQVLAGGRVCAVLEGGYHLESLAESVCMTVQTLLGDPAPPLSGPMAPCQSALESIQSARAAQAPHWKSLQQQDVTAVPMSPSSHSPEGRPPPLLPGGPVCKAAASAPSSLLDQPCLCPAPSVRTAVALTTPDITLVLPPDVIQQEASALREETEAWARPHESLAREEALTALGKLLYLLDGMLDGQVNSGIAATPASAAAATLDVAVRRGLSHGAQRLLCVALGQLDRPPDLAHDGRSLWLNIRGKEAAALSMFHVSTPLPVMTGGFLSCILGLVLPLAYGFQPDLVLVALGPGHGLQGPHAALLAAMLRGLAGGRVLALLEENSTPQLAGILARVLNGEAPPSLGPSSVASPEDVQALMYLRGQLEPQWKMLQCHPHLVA

HCT-116 [8] = test: Cytotoxicity against human HCT116 cells assessed as reduction in cell viability after 48 hrs by MTT assay; assay type: functional, cell-based; details: HCT-116, 48 h; in short: as §1
MDA-MB-231 [9] = test: Cytotoxicity against human MDA-MB-231 cells assessed as reduction in cell viability after 48 hrs by MTT assay; assay type: functional, cell-based; details: MDA-MB-231, 48 h; in short: as §1
Homo sapiens [10] = species on record: Homo sapiens; test: Inhibition of class 1 HDAC in human HCT116 cells assessed as hyperacetylation of histone H3 (Lys9/14) measured at 8 hrs post treatment by immunoblot analysis; assay type: cell-based
In short: (§3)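 Cells in DMEM/10% FBS; 4 × 10^5 cells seeded in 60-mm dishes overnight, then treated for 8 h with 0–10 μM (final) compound or vehicle (1% EtOH). Whole-cell lysates loaded at equal protein (BCA), run on SDS-PAGE, blotted to PVDF and probed with anti-acetyl histone H3 (Lys9/14); β-actin also probed. Chemiluminescent detection.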

Homo sapiens [11] = species on record: Homo sapiens; test: Inhibition of class 1 HDAC in human MDA-MB-231 cells assessed as hyperacetylation of histone H3 (Lys9/14) measured at 8 hrs post treatment by immunoblot analysis; assay type: cell-based; in short: as §3
[12] = target: Histone deacetylase 3/Nuclear receptor corepressor 2 (HDAC3/NCoR2) (Homo sapiens, UniProt O15379); test: Inhibition of full length human C-terminal His-tagged HDAC3/N-terminal GST-tagged NCOR2 (395 to 489 residues) expressed in baculovirus infected Sf9 insect cells using BPS HDAC substrate 3 after 30 mins by fluorescence assay
In short: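 Run by a contract lab. Compound incubated with HDAC enzyme, substrate, bovine serum albumin and HDAC buffer in duplicate for 30 min at 37 °C. Activity taken as (F−Fb)/(Ft−Fb) against blank and solvent control wells; IC50 from curve fitting.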

[13] = target: Histone deacetylase 5 (Homo sapiens) (UniProt Q9UQL6); test: Inhibition of full length N-terminal GST-tagged human HDAC5 expressed in baculovirus infected Sf9 insect cells using BPS HDAC class 2a substrate at 1 uM after 30 mins by fluorescence assay relative to control
In short: (§4)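 Run by a contract lab. Compound incubated with HDAC enzyme, HDAC substrate, BSA and HDAC buffer, in duplicate, at 37 °C for 30 min. Quenched with HDAC developer, then 15 min at room temperature. Fluorescence read at ex 360/em 460 nm. Percent activity = (F−Fb)/(Ft−Fb), using blank and solvent-control wells. IC50 from curve fitting.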

[14] = target: T4, Polyamine deacetylase HDAC10 (Homo sapiens, UniProt Q969S8); test: Inhibition of N-terminal GST-tagged/C-terminal His-tagged human HDAC10 (1 to 481 residues) expressed in baculovirus infected Sf9 insect cells using BPS HDAC substrate 3 after 30 mins by fluorescence assay; in short: as §4
T4 sequence (Q969S8 whole entry): T3 sequence (whole entry)

Histone deacetylase 2, sequence (Q92769 whole entry, the tested form may be a part): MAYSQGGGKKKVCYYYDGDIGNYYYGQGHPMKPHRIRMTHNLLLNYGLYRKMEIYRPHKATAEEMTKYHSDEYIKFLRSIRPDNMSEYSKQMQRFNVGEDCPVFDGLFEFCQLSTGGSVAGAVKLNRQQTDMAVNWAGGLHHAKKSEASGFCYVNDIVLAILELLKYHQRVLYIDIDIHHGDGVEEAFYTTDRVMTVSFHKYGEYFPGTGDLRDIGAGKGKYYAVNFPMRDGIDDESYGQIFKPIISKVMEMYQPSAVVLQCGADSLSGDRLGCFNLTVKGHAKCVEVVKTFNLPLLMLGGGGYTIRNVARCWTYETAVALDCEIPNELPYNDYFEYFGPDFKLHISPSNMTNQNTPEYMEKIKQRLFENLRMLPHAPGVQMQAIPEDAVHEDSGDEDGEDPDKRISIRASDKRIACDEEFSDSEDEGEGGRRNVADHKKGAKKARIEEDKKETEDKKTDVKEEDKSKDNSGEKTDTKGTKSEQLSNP
Histone deacetylase 1, sequence (Q13547 whole entry): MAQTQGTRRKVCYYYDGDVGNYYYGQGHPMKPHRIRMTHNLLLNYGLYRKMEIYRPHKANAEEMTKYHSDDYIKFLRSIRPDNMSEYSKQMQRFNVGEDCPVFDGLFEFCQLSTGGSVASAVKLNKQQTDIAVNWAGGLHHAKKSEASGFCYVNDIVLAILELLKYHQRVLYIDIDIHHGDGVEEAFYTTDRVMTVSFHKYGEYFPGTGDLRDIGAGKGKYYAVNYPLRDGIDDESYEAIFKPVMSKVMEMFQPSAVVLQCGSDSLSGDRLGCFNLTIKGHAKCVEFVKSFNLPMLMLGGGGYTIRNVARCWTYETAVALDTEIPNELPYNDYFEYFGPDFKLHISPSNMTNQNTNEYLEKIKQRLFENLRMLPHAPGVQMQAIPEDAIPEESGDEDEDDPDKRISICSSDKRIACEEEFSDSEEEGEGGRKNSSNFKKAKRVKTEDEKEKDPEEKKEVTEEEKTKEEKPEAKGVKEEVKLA
Histone deacetylase 5 (Homo sapiens), sequence (Q9UQL6 whole entry): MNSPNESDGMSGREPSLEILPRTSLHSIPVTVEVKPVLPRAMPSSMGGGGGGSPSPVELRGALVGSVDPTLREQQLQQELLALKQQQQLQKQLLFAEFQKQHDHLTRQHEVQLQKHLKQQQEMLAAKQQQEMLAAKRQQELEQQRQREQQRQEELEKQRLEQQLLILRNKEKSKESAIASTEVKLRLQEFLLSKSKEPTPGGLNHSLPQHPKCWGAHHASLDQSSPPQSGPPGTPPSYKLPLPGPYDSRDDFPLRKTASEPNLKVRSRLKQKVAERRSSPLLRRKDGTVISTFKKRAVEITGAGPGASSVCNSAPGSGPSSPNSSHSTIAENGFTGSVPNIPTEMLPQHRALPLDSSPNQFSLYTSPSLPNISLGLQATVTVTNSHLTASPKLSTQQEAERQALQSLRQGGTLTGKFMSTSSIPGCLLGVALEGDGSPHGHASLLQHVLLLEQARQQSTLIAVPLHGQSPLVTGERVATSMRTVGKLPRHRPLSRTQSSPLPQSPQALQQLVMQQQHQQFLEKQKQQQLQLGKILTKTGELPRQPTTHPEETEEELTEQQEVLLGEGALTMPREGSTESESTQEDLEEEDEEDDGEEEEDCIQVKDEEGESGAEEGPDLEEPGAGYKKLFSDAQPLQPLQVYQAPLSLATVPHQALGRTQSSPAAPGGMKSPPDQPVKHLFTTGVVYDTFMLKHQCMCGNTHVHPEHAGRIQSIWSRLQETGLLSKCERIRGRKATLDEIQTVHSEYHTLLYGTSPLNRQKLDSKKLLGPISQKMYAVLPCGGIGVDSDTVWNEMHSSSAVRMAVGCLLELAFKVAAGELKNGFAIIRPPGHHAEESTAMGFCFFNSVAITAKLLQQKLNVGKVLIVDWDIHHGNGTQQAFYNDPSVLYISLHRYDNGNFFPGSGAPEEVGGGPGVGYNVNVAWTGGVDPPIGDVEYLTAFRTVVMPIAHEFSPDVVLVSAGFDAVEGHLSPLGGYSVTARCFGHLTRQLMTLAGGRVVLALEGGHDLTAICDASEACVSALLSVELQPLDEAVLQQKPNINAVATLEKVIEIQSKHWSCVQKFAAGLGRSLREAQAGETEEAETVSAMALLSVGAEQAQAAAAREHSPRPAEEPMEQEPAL
Histone deacetylase 3/Nuclear receptor corepressor 2 (HDAC3/NCoR2), sequence (O15379 whole entry, the tested form may be a part): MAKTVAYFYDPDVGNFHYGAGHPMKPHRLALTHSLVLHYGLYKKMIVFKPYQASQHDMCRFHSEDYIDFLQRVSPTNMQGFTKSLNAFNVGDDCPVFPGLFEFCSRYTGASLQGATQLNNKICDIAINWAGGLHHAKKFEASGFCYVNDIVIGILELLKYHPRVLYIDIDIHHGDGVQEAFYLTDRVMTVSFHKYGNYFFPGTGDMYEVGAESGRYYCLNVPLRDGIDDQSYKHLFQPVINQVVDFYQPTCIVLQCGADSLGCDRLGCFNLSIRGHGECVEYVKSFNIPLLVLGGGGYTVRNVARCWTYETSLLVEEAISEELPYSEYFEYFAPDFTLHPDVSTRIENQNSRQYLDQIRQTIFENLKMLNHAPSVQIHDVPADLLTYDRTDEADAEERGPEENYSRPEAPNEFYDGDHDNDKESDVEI
Histone deacetylase 3/Nuclear receptor corepressor 2 (HDAC3/NCoR2), sequence (Q9Y618 whole entry, further chain, the tested form may be a part): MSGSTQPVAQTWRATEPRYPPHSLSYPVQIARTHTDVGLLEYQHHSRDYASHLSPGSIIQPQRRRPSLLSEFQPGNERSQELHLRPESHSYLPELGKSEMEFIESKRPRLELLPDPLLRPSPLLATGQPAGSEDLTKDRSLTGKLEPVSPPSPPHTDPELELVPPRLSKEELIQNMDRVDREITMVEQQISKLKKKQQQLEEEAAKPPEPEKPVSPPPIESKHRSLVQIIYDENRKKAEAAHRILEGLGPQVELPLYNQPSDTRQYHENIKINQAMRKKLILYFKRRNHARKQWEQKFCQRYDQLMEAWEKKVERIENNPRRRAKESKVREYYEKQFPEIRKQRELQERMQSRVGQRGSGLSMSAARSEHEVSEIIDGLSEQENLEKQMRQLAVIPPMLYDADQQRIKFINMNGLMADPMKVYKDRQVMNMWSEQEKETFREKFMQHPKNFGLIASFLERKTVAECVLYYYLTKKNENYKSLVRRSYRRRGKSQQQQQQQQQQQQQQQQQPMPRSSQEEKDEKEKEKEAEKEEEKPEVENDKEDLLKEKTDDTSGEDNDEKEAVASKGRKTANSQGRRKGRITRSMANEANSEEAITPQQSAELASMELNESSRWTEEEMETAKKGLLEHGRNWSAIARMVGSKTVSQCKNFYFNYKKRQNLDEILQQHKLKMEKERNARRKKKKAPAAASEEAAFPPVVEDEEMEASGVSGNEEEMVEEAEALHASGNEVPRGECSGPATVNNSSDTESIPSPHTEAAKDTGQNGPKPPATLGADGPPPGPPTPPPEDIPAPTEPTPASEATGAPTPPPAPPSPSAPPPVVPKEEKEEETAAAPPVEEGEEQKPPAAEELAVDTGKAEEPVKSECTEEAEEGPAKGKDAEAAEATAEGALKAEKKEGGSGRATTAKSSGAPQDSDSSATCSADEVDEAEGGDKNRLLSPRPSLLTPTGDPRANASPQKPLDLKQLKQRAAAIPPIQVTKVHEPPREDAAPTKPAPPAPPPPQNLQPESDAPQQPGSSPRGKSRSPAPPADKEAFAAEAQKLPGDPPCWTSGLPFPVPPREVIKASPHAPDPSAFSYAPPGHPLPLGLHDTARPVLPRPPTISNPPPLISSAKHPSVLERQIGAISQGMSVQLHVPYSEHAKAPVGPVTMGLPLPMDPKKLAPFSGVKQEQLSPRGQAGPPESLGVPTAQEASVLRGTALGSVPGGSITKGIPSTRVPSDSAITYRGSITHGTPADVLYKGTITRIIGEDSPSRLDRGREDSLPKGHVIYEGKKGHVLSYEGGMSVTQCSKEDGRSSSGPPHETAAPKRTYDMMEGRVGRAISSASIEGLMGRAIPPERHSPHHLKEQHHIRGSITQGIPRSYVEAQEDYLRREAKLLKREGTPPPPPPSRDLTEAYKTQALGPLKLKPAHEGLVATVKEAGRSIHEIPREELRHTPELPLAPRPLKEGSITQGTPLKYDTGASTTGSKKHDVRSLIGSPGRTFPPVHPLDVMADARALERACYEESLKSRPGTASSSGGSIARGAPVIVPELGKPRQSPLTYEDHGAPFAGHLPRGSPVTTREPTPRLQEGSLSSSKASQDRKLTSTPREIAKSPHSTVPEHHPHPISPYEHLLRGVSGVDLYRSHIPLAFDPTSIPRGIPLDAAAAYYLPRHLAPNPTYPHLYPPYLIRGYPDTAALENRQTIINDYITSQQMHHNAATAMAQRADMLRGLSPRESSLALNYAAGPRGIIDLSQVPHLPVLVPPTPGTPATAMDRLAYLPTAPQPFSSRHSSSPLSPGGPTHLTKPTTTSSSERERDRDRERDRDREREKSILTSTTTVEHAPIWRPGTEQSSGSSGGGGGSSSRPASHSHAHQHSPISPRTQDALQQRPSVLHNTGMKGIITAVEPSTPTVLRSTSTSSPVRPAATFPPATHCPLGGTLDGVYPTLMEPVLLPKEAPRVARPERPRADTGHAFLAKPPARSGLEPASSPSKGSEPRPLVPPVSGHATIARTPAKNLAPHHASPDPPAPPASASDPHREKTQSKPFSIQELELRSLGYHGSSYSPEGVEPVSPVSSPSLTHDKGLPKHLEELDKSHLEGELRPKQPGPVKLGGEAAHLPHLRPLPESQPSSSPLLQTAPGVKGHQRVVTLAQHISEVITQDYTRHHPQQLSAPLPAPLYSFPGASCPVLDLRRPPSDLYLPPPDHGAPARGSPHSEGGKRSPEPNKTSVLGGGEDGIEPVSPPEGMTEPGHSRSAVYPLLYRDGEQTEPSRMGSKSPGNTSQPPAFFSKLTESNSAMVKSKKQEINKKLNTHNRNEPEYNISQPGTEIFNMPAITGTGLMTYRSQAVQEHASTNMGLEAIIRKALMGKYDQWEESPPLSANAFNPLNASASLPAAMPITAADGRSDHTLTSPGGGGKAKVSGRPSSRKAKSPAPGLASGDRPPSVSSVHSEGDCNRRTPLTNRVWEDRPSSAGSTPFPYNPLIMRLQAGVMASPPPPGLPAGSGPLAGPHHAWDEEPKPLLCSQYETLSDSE

Compound | Activity (HCT-116 [1]) | Activity (MDA-MB-231 [2]) | inhibition (Histone deacetylase 1) | inhibition (Histone deacetylase 2) | inhibition [3] | inhibition [4] | inhibition [5] | inhibition [6] | inhibition [7] | IC50 (HCT-116 [8]) | IC50 (MDA-MB-231 [9]) | inhibition (Homo sapiens [10]) | inhibition (Homo sapiens [11]) | IC50 [12] | inhibition [13] | IC50 [14]
CC(C)[C@@H]1NC(=O)[C@]2(C)CSC(=N2)c2csc(n2)CNC(=O)C[C@@H](/C=C/CCC(=O)O)OC1=O | inactive | inactive | < 15% | < 15% | < 15% | < 15% | 17% | 20% | 19% | – | – | – | – | – | – | –
CC(C)[C@@H]1NC(=O)[C@]2(C)CSC(=N2)c2csc(n2)CNC(=O)C[C@@H](/C=C/CCN)OC1=O | inactive | inactive | < 15% | < 15% | < 15% | < 15% | < 15% | < 15% | < 15% | – | – | – | – | – | – | –
CCCCCCCC(=O)SCC/C=C/[C@@H]1CC(=O)NCc2nc(cs2)C2=N[C@@](C)(CS2)C(=O)N[C@@H](C(C)C)C(=O)O1 [LARGAZOLE] | – | – | – | – | – | – | – | – | – | 20 nM | 1.6 nM | Dose-dependent effect | Dose-dependent effect | – | – | –
CCC(=O)CC/C=C/[C@@H]1CC(=O)NCc2nc(cs2)C2=N[C@@](C)(CS2)C(=O)N[C@@H](C(C)C)C(=O)O1 | inactive | inactive | 30% | 24% | – | < 15% | < 15% | < 15% | 49% | – | – | – | – | 8000 nM | – | –
CCC/C=C/[C@@H]1CC(=O)NCc2nc(cs2)C2=N[C@@](C)(CS2)C(=O)N[C@@H](C(C)C)C(=O)O1 | inactive | inactive | < 15% | < 15% | < 15% | < 15% | < 15% | 24% | < 15% | – | – | – | – | – | – | –
CC(=O)CC(=O)NC/C=C/[C@@H]1CC(=O)NCc2nc(cs2)C2=N[C@@](C)(CS2)C(=O)N[C@@H](C(C)C)C(=O)O1 | inactive | inactive | < 15% | < 15% | < 15% | < 15% | 22% | < 15% | < 15% | – | – | – | – | – | – | –
CC(C)[C@@H]1NC(=O)[C@]2(C)CSC(=N2)c2csc(n2)CNC(=O)C[C@@H](/C=C/CCS)OC1=O | – | – | – | – | – | – | – | – | – | – | – | – | – | – | < 15% | 0.5 nM
